Measured values from the array DNA melting data of Ke et al. (doi:10.1101/2024.01.08.574731).

How the values were obtained:
[1] = folding enthalpy; higher = less favourable; fluorescence melt of hairpins on a sequencing array, two-state fit; conditions: sodium 0.088 M
Procedure, shortened: (§1)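 Melting temperature and folding enthalpy were obtained by bootstrapped two-state fitting. Fits used Cy3 fluorescence of library hairpins with annealed Cy3 and quencher oligos on a sequenced MiSeq flow cell, imaged in 50 mM Na-HEPES pH 8.0, 25 mM NaCl in 2.5 °C steps up to 60 °C and normalised to pre-quench Cy3 and control constructs. Four replicates were combined by inverse-variance weighting, and fitted temperatures were raised by 9.35 °C to match UV melts.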

[2] = melting temperature; fluorescence melt of hairpins on a sequencing array, two-state fit, raised by 9.35 °C to match UV melts; conditions: sodium 0.088 M
Procedure, shortened: as §1

| Sequence | folding enthalpy [1] | Tm [2] |
| --- | --- | --- |
| GTAATCGAAAGATTAC ((((((....)))))) | -48.2 kcal/mol | 53.3 °C |
| GTGACAGGAAACTGTCGC (.(((((....))))).) | -30.2 kcal/mol | 53.9 °C |
| GATGTGGGAAACCACGTC ((.((((....)))).)) | -26.5 kcal/mol | 51 °C |
| GATCTCCACCGAGATC ((((((....)))))) | -37.2 kcal/mol | 51.9 °C |
| GCGACCATCGC ((((...)))) | -17.6 kcal/mol | 46.4 °C |
| GATCCCATTAGGGATC ((((((....)))))) | -36.5 kcal/mol | 63 °C |
| GATCTGCCCGCAGATC ((((((....)))))) | -46.4 kcal/mol | 59.7 °C |
| GACACGGGAAACCGTGCC (.(((((....))))).) | -13.8 kcal/mol | 48.4 °C |
| GGTGTTGGAAACAACGCC ((.((((....)))).)) | -36.1 kcal/mol | 57.3 °C |
| GGGGTAGAAATACCCC ((((((....)))))) | -34.9 kcal/mol | 60.4 °C |
| GGTGTCGAAAGACCTACC ((((((....)))..))) | -16.1 kcal/mol | 33.8 °C |
| GATCGGGACACCGATC ((((((....)))))) | -38.4 kcal/mol | 66 °C |
| GGAGTTGGAAACGATTCC (((.(.(....).).))) | -19.6 kcal/mol | 40.8 °C |
| GCATCCGGAAACGGACAC (..((((....))))..) | -12.7 kcal/mol | 21.6 °C |
| GAGAAGCGAAAGCTGCTC (((.(((....))).))) | -27.4 kcal/mol | 58.1 °C |
| GGATAGCGAAAGCTTCC (((.(((....)))))) | -19 kcal/mol | 48.1 °C |
| GATCTTTCGTAAGATC ((((((....)))))) | -30.6 kcal/mol | 44.4 °C |
| GGAGATCGAAAGATATCC (((.(((....))).))) | -43.2 kcal/mol | 49.6 °C |
| GCACTAGGAAACCAGTGC (((((.(....).))))) | -34.1 kcal/mol | 48.3 °C |
| GATCTCCATGGAGATC ((((((....)))))) | -42 kcal/mol | 57.4 °C |
| GGTTGACGAAAGTCTACC (((.(((....))).))) | -33.1 kcal/mol | 53.8 °C |
| GCAACGGAAACGTTGC ((((((....)))))) | -32.6 kcal/mol | 68.3 °C |
| GCGACAGATCGC ((((....)))) | -20.7 kcal/mol | 47.9 °C |
| GCGGTCTCGAAAGAGCGC (((..(((....)))))) | -38.2 kcal/mol | 58.6 °C |

| Sequence | folding enthalpy [1] | Tm [2] |
| --- | --- | --- |
| GTTGAAGGAAACTTCGAC ((.((((....)))).)) | -32.5 kcal/mol | 44.9 °C |
| GAGCACGAAAGTGAACTC ((((((....)))..))) | -20.2 kcal/mol | 42.9 °C |
| GATCAGGAACTGATC ((((((...)))))) | -39.4 kcal/mol | 60.6 °C |
| GGAGGTGGAAACGCTTCC (((.(.(....).).))) | -23.3 kcal/mol | 34.3 °C |
| GCTGCCGAAAGGCATAGC ((((((....)))..))) | -15 kcal/mol | 51.6 °C |
| GCCTATGGAAACATGGGC (((.(((....))).))) | -46.6 kcal/mol | 51.7 °C |
| GATCAGTCACTGATC ((((((...)))))) | -39.9 kcal/mol | 50.1 °C |
| GATGGGACGAAAGTCATC (((..(((....)))))) | -15.4 kcal/mol | 31.9 °C |
| GATGGGCGAAAGCCTATC (((.(((....))).))) | -22.3 kcal/mol | 53.9 °C |
| GATCTGAGGGCAGATC ((((((....)))))) | -33.4 kcal/mol | 47.7 °C |
| GTCACACGAAAGTGAGAC (((.(((....))).))) | -31.9 kcal/mol | 55.1 °C |
| GATCCATGTATGGATC ((((((....)))))) | -42.6 kcal/mol | 58 °C |
| GGCAACGAAAGTTTGGCC ((((((....)))..))) | -27.3 kcal/mol | 46.4 °C |
| GGAAGCGGAAACGCTCCC ((.((((....)))).)) | -19.8 kcal/mol | 52.4 °C |
| CCAATGAAAATTGG (((((....))))) | -18.1 kcal/mol | 41.9 °C |
| CGTATCGGAAACGAAACG (((.(((....))).))) | -37.5 kcal/mol | 42.5 °C |
| GGGTAAGGAAACTTATCC ((.((((....)))).)) | -29.2 kcal/mol | 40.1 °C |
| GAGTGCGAAAGCAGTCTC ((((((....)))..))) | -23.7 kcal/mol | 58.1 °C |
| GTCCACGGAAACGTAGAC (((.(((....))).))) | -26.6 kcal/mol | 41 °C |
| GATCGCCTAAGCGATC ((((((....)))))) | -40.8 kcal/mol | 68 °C |
| CGAGACGGAAACGTTCG (((.(((....)))))) | -26.3 kcal/mol | 40.9 °C |
| GGACGCGGAAACGCATCC (((.(((....))).))) | -26.3 kcal/mol | 48.9 °C |
| GCGTGTACGAAAGTACGC (((..(((....)))))) | -15 kcal/mol | 53.1 °C |
| GACCCGACGAAAGTCGTC (((..(((....)))))) | -6.62 kcal/mol | 25.9 °C |

| Sequence | folding enthalpy [1] | Tm [2] |
| --- | --- | --- |
| GCCCAGCGAAAGCACGGC (((..((....))..))) | -18.4 kcal/mol | 52.1 °C |
| GCACACGGAAACGTACGC ((..(((....)))..)) | -25.2 kcal/mol | 35.6 °C |
| GTTAATGAAAATTAAC ((((((....)))))) | -25.9 kcal/mol | 40.1 °C |
| GCTTTGCCGAAAGGCAGC (((..(((....)))))) | -8.46 kcal/mol | 35.8 °C |
| CGAGCCGGAAACGGTTCG (((.(((....))).))) | -40.1 kcal/mol | 56 °C |
| GTGTACGAAAGTACCCAC ((((((....)))..))) | -10.3 kcal/mol | 31.9 °C |
| GTCCGGGGAAACCCGGGC (.(((((....))))).) | -21.6 kcal/mol | 65 °C |
| GGAGAGGGAAACTTCTCC (((((.(....).))))) | -26.8 kcal/mol | 44.3 °C |
| GATCTAAAACTAGATC ((((((....)))))) | -21.1 kcal/mol | 31.1 °C |
| GGTTCCTCGAAAGAGACC (((..(((....)))))) | -10.1 kcal/mol | 25.8 °C |
| GATCGTCGCTACGATC ((((((....)))))) | -41.6 kcal/mol | 55 °C |
| GGATATGAAAATATCC ((((((....)))))) | -31.6 kcal/mol | 50.9 °C |
| GAGACCCGAAAGGGCTC (((.(((....)))))) | -26.8 kcal/mol | 55.4 °C |
| GGGCCGCGAAAGCGCCCC (((.(((....))).))) | -12.4 kcal/mol | 68.8 °C |
| GCGAGACTTCGC ((((....)))) | -10.4 kcal/mol | 56.6 °C |
| GATCGCCTGAGCGATC ((((((....)))))) | -29.1 kcal/mol | 68.7 °C |
| GCATTCGAAAGAAGTTGC ((((((....)))..))) | -7.36 kcal/mol | 26 °C |
| GTGTGACGAAAGTCCAC (((.(((....)))))) | -40.2 kcal/mol | 52.3 °C |
| GCGAAACGTCGC ((((....)))) | -19.5 kcal/mol | 47.8 °C |
| GATCATAGAAATGATC ((((((....)))))) | -29.4 kcal/mol | 41.7 °C |
| GATCGCCTCCGCGATC ((((((....)))))) | -44.6 kcal/mol | 63.9 °C |
| GGACAGCGAAAGCTTTCC (((.(((....))).))) | -29.6 kcal/mol | 48.3 °C |
| GTTGGGGGAAACTCCGAC ((.((.(....).)).)) | -25.9 kcal/mol | 41.6 °C |
| GGCTCTGAAAAGAGCC ((((((....)))))) | -38.3 kcal/mol | 68.9 °C |

| Sequence | folding enthalpy [1] | Tm [2] |
| --- | --- | --- |
| GGTCGCGAAAGCGATACC ((((((....)))..))) | -11.3 kcal/mol | 47.7 °C |
| GCGTGTGGAAACATACGC ((((.((....)).)))) | -39 kcal/mol | 58.8 °C |
| GCTTATGCGAAAGCAAGC (((..(((....)))))) | -16.6 kcal/mol | 42.4 °C |
| GCCGAGCGAAAGCTGTGC ((..(((....)))..)) | -15.2 kcal/mol | 41.2 °C |
| GTCCACGAAAGTGTGAC ((((((....))).))) | -22.4 kcal/mol | 50.4 °C |
| GCGAGAGGAAACTTTCGC ((((.((....)).)))) | -33.8 kcal/mol | 48.8 °C |
| GTGGAGGGAAACCTCCGC (.(((((....))))).) | -37.6 kcal/mol | 56.2 °C |
| GATCATAGATATGATC ((((((....)))))) | -33.6 kcal/mol | 47.3 °C |
| GTACTTGCGAAAGCATAC (((..(((....)))))) | -9 kcal/mol | 30.2 °C |
| GACGCAGGAAACCGCGTC (((((.(....).))))) | -37.3 kcal/mol | 56.9 °C |
| GCGGAGCGAAAGCTGGGC ((..(((....)))..)) | -7.98 kcal/mol | 43.2 °C |
| GCATGGCGAAAGCCGCGC ((..(((....)))..)) | -19.7 kcal/mol | 61.1 °C |
| GGCCAGGGAAACCCGACC ((.(.((....)).).)) | -11.9 kcal/mol | 32.5 °C |
| GATCGACGATCGATC ((((((...)))))) | -20.6 kcal/mol | 49.2 °C |
| GATTGCGAAAGCATAATC ((((((....)))..))) | -12.8 kcal/mol | 33.1 °C |
| GCAGGGCGAAAGCCAAGC ((..(((....)))..)) | -17.2 kcal/mol | 53.4 °C |
| GCGCTCGGAAACGGGTGC ((.(.((....)).).)) | -53.1 kcal/mol | 51.6 °C |
| GATCCTCAGTAGGATC ((((((....)))))) | -35.4 kcal/mol | 49.9 °C |
| GATCAGCTCCTGATC ((((((...)))))) | -43.2 kcal/mol | 50 °C |
| GCTTGGCGAAAGCCGGGC ((..(((....)))..)) | -20.6 kcal/mol | 59.2 °C |
| GTGGTACGAAAGTACAC (((.(((....)))))) | -15 kcal/mol | 49.7 °C |
